The values below come from ChEMBL document CHEMBL2150857, “Design, synthesis and biological evaluation of 5-hydroxy, 5-substituted-pyrimidine-2,4,6-triones as potent inhibitors of gelatinases MMP-2 and MMP-9” (Eur J Med Chem, 2012).

The structures appear in SMILES notation.

Test [1] concerns the target T1, 72 kDa type IV collagenase (Homo sapiens, UniProt P08253). Nature of the test: Inhibition of MMP2 using Mca-Pro-Leu-Gly-Leu-Dpa-Ala-Arg as substrate incubated for 30 mins prior to substrate addition measured after 3 hrs by fluorimetric assay. In outline: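 It is preincubated with inhibitor at 25 °C for 30 min. Substrate is added from a 25 μM solution and incubated 3 h at 37 °C. Acetic acid quench, fluorescence ex 340/em 405 nm. IC50 from 6 concentrations in triplicate, two runs.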
Target sequence in this assay (P08253 whole entry): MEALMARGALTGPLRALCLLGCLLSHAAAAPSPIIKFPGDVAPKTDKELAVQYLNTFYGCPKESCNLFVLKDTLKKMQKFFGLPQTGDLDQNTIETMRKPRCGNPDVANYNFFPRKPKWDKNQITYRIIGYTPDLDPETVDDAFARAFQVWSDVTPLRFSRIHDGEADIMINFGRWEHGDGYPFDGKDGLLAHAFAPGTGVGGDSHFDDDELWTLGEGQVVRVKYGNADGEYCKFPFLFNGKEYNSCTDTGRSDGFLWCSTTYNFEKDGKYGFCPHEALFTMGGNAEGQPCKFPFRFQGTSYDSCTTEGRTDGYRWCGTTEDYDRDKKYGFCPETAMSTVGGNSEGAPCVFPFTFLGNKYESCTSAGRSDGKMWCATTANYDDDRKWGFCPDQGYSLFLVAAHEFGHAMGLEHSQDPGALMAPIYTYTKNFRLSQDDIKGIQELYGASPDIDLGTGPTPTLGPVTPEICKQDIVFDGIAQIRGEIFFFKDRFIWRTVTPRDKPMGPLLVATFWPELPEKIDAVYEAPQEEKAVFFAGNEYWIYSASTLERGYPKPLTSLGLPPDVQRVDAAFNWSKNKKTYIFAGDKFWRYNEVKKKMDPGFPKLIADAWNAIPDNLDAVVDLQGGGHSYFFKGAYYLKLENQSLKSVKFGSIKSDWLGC

Test [2] deals with T2, Matrix metalloproteinase-9 (Homo sapiens, UniProt P14780). The experiment in a line: Inhibition of recombinant MMP9 catalytic site using Mca-Pro-Leu-Gly-Leu-Dpa-Ala-Arg as substrate incubated for 30 mins prior to substrate addition measured after 3 hrs by fluorimetric assay. In outline:
(§1)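 Recombinant catalytic-domain MMP-8 or MMP-9 (500 pM enzyme solution) is used in Tris-HCl 0.1 M pH 7.5, 0.1 M NaCl, 10 mM CaCl2, 0.05% Brij35, 1 mM APMA. Preincubated with inhibitor 30 min at 25 °C, then substrate (25 μM solution) 3 h at 37 °C. Acetic acid stop, fluorescence 340/405 nm. IC50 from six concentrations in triplicate, run twice.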

For test [3], the target named is T3, Neutrophil collagenase (Homo sapiens, UniProt P22894). Nature of the test: Inhibition of recombinant MMP8 catalytic site using Mca-Pro-Leu-Gly-Leu-Dpa-Ala-Arg as substrate incubated for 30 mins prior to substrate addition measured after 3 hrs by fluorimetric assay. The essentials:
as §1
Target sequence in this assay (P22894 whole entry): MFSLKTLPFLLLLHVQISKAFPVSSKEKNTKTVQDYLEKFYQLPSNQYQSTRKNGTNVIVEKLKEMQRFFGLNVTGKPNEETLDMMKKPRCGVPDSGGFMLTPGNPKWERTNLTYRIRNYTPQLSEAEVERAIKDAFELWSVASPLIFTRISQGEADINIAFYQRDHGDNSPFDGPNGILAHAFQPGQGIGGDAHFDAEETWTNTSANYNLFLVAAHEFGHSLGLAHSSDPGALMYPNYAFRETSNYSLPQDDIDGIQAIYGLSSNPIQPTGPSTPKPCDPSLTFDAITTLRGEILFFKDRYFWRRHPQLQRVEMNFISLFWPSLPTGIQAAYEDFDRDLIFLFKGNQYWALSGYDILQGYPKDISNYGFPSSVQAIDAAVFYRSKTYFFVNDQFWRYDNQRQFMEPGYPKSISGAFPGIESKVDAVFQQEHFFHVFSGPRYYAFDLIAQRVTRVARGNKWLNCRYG

Test [4] deals with T1, 72 kDa type IV collagenase. The experiment in a line: Inhibition of MMP2 using Mca-Pro-Leu-Gly-Leu-Dpa-Ala-Arg as substrate at 100 uM incubated for 30 mins prior to substrate addition measured after 3 hrs by fluorimetric assay. The essentials: (§2)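 Buffer: Tris-HCl 0.1 M pH 7.5, 0.1 M NaCl, 10 mM CaCl2, 0.05% Brij35, 1 mM APMA. Compound and enzyme 30 min at 25 °C, then substrate (25 μM solution) 3 h at 37 °C. Acetic acid quench, fluorescence ex 340/em 405 nm.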
Target sequence in this assay (P08253 110-660 limits assumed): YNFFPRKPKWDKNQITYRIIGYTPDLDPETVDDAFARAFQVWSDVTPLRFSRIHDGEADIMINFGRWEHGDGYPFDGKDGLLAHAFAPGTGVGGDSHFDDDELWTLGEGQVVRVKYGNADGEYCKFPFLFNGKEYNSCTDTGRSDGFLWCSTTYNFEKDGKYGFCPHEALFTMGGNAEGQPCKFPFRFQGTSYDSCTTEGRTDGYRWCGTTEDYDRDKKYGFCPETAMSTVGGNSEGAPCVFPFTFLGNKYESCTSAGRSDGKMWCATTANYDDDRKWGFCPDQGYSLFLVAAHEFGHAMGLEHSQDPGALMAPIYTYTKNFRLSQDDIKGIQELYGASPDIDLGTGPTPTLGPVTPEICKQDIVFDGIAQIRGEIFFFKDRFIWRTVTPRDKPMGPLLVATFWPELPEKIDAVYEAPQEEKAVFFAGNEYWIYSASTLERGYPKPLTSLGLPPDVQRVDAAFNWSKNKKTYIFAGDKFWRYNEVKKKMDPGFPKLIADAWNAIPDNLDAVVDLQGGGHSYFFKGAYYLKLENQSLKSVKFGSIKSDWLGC

Test [5] deals with T2, Matrix metalloproteinase-9. Nature of the test: Inhibition of recombinant MMP9 catalytic site using Mca-Pro-Leu-Gly-Leu-Dpa-Ala-Arg as substrate at 100 uM incubated for 30 mins prior to substrate addition measured after 3 hrs by fluorimetric assay. In outline: (§3)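 Percent inhibition against control at a single concentration is measured on recombinant catalytic-domain MMP-8 or MMP-9 (500 pM enzyme solution). Tris-HCl 0.1 M pH 7.5 buffer with NaCl, CaCl2, Brij35, 1 mM APMA. Compound and enzyme 30 min at 25 °C, then substrate (25 μM solution) 3 h at 37 °C. Acetic acid stop, fluorescence 340/405 nm.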

For test [6], the target named is T3, Neutrophil collagenase. The experiment in a line: Inhibition of recombinant MMP8 catalytic site using Mca-Pro-Leu-Gly-Leu-Dpa-Ala-Arg as substrate at 100 uM incubated for 30 mins prior to substrate addition measured after 3 hrs by fluorimetric assay. In outline:
as §3
Target sequence in this assay (P22894 101-467 limits assumed): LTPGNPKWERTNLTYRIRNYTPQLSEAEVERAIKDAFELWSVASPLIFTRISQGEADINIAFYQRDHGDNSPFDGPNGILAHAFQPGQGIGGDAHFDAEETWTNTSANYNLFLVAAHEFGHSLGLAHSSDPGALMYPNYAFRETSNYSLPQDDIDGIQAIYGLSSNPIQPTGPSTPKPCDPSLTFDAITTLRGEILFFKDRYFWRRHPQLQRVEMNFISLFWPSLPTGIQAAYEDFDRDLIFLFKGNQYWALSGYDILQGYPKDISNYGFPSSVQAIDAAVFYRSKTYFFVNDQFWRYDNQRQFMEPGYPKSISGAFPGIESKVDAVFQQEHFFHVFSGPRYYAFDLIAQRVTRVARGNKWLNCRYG

In test [7] the target is T1, 72 kDa type IV collagenase. Nature of the test: Inhibition of MMP2 using Mca-Pro-Leu-Gly-Leu-Dpa-Ala-Arg as substrate at 10 uM incubated for 30 mins prior to substrate addition measured after 3 hrs by fluorimetric assay. In outline:
as §2
Target sequence in this assay (P08253 110-660 limits assumed): as the sequence (P08253 110-660 limits assumed) above

Test [8] deals with T2, Matrix metalloproteinase-9. Nature of the test: Inhibition of recombinant MMP9 catalytic site using Mca-Pro-Leu-Gly-Leu-Dpa-Ala-Arg as substrate at 10 uM incubated for 30 mins prior to substrate addition measured after 3 hrs by fluorimetric assay. In outline:
as §3

T2 sequence (P14780 whole entry): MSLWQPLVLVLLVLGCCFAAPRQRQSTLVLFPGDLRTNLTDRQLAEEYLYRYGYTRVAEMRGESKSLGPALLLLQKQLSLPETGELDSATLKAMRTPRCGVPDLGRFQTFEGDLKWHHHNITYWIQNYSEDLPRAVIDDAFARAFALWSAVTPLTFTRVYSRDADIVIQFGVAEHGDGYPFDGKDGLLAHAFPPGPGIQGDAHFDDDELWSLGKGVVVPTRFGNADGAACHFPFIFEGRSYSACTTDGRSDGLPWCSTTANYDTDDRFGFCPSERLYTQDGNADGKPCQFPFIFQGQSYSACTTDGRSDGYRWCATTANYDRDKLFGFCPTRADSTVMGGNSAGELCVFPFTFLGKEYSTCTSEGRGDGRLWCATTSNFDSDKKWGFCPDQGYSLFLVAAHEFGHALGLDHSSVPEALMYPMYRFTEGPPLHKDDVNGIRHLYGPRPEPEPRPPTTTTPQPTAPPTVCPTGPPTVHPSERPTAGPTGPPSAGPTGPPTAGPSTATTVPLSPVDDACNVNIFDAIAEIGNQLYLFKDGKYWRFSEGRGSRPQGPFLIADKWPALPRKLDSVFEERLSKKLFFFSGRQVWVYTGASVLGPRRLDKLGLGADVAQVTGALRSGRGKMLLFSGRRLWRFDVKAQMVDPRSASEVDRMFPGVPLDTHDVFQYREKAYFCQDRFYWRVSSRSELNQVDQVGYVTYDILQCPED

As to `CS(=O)(=O)c1ccc(-c2ccc(C(=O)CC3(O)C(=O)NC(=O)NC3=O)cc2)cc1`, the IC50 – broadly, the point on the concentration scale where inhibition reaches its midpoint – in test [1] worked out at 58 nM; in test [2] it was 650 nM; in test [3] it was 66 nM.

Take `CC(=O)C(c1ccc(-c2ccccc2)cc1)C1(O)C(=O)NC(=O)NC1=O` (centres undefined): the inhibition (commonly the share of the control response that was lost under treatment) stood at 38% in test [4], 28% in test [5] and 71% in test [6].

Turning to `O=C1NC(=O)C(O)(CC(=O)c2ccc(-c3ccc(Cl)cc3)cc2)C(=O)N1`, the IC50 in test [1] turned out to be 278 nM; in test [2], 66 nM; in test [3], 271 nM.

Regarding `O=C1NC(=O)C(O)(CC(=O)c2ccc([N+](=O)[O-])cc2)C(=O)N1`, the IC50 in test [3] was found to be 63000 nM. Moreover, the inhibition was 0% in test [7] and 8% in test [8].

As to `COc1ccc(-c2ccc(C(=O)CC3(O)C(=O)NC(=O)NC3=O)cc2)cc1`, the IC50 in test [1] was found to be 121 nM; in test [2] it was 141 nM; in test [3], 184 nM.

As to `CC(=O)c1ccc(-c2ccc(C(=O)CC3(O)C(=O)NC(=O)NC3=O)cc2)cc1`, the IC50 in test [1] stood at 30 nM; in test [2], 170 nM; in test [3], 109 nM.

For the compound `O=C1NC(=O)C(O)(CC(=O)c2ccc(-c3cccc([N+](=O)[O-])c3)cc2)C(=O)N1`, the 50% inhibitory concentration (IC50) in test [1] was found to be 8100 nM; in test [2] it was 27500 nM; in test [3], 2600 nM.

On to `CSc1ccc(-c2ccc(C(=O)CC3(O)C(=O)NC(=O)NC3=O)cc2)cc1`, for which the figures for the IC50 in test [1], in test [2] and in test [3] were 120 nM, 86 nM and 313 nM, respectively.

As for `O=C1NC(=O)C(O)(CC(=O)c2ccc(-c3ccc(CO)cc3)cc2)C(=O)N1`, the IC50 came to 148 nM in test [1], 561 nM in test [2] and 210 nM in test [3].

Take `O=C(Cc1ccc(-c2ccccc2)cc1)CC1(O)C(=O)NC(=O)NC1=O`: the inhibition in test [4] was determined as 10%; in test [5], 21%; in test [6] it was 26%.

`O=C1NC(=O)C(O)(CC(=O)c2ccccc2)C(=O)N1` displayed an inhibition in test [7] of 0%.

For the compound `O=C1NC(=O)C(O)(CC(=O)c2ccc(-c3ccsc3)cc2)C(=O)N1`, the figures for the IC50 in test [1], in test [2] and in test [3] were 181 nM, 159 nM and 153 nM, respectively.

On to `CN(C)C(=O)c1ccc(-c2ccc(C(=O)CC3(O)C(=O)NC(=O)NC3=O)cc2)cc1`, for which the IC50 was 1340 nM in test [1], 3010 nM in test [2] and 2020 nM in test [3].

Take `O=C1NC(=O)C(O)(CC(=O)c2ccc(-c3ccc(OC(F)(F)F)cc3)cc2)C(=O)N1`: the IC50 was determined as 143 nM in test [1], 21 nM in test [2] and 715 nM in test [3].

As for `Cc1ccc(-c2ccc(C(=O)CC3(O)C(=O)NC(=O)NC3=O)cc2)cc1`, the values for the IC50 in test [1], in test [2] and in test [3] were 301 nM, 103 nM and 336 nM, respectively.

Regarding `O=C1NC(=O)C(O)(CC(=O)c2ccc(C(F)(F)F)cc2)C(=O)N1`, the inhibition in test [8] turned out to be 11%.
